In data set [1] the target is T1, PhlH (Pseudomonas fluorescens, UniProt Q4JIX5, L85A).
T1 sequence (Q4JIX5 1-225 L85A): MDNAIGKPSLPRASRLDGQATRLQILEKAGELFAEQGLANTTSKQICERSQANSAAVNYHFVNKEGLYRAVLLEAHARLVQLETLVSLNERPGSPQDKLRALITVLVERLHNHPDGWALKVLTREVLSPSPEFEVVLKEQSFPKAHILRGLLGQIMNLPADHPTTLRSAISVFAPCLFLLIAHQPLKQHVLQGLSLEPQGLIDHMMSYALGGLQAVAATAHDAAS
The experiment in a line: isothermal titration calorimetry. It counts as binding. A digest of the protocol:
(§1)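 N-terminally His6-tagged full-length PhlH from P. fluorescens 2P24, with point mutants made by site-directed mutagenesis. Expressed in E. coli Rosetta (DE3) (0.2 mM IPTG, 16 °C, 20 h), then Ni-NTA and gel filtration. ITC at 25 °C in degassed 20 mM Tris-HCl pH 8.0, 100 mM NaCl, 0.5% DMSO. Cell held 0.05–0.1 mM protein; syringe held 0.5–1 mM test compound. First 0.4 µl injection discarded, then 19 × 2.0 µl injections at 2-min spacing. Dilution heats subtracted; one-site fit gave Kd.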

Data set [2] addresses T2, PhlH (Pseudomonas fluorescens, UniProt Q4JIX5, L186A).
T2 sequence (Q4JIX5 1-225 L186A): T1 sequence (Q4JIX5 1-225 L85A)
The experiment in a line: isothermal titration calorimetry. It is filed as binding. A digest of the protocol: as §1

Data set [3] deals with T3, PhlH (Pseudomonas fluorescens, UniProt Q4JIX5, F173A).
T3 sequence (Q4JIX5 1-225 F173A): T1 sequence (Q4JIX5 1-225 L85A)
The experiment in a line: isothermal titration calorimetry. It is filed as binding. In short, it runs like this: as §1

In data set [4] the target is T4, PhlH (Pseudomonas fluorescens, UniProt Q4JIX5, R124A).
T4 sequence (Q4JIX5 1-225 R124A): T1 sequence (Q4JIX5 1-225 L85A)
Put plainly: isothermal titration calorimetry. It counts as binding. A digest of the protocol: as §1

Data set [5] deals with T5, PhlH (Pseudomonas fluorescens, UniProt Q4JIX5, H76A).
T5 sequence (Q4JIX5 1-225 H76A): T1 sequence (Q4JIX5 1-225 L85A)
The experiment in a line: isothermal titration calorimetry. It is filed as binding. In short, it runs like this:
as §1

Data set [6] addresses T6, PhlH (Pseudomonas fluorescens, UniProt Q4JIX5, V190A).
T6 sequence (Q4JIX5 1-225 V190A): T1 sequence (Q4JIX5 1-225 L85A)
Put plainly: isothermal titration calorimetry. It counts as binding. A digest of the protocol:
as §1

The next data set has as its target T7, PhlH R124A (Pseudomonas fluorescens 2P24, UniProt Q4JIX5 1-225, R124A).
T7 sequence: T1 sequence (Q4JIX5 1-225 L85A) with R124A
Put plainly: EMSA.

Residue numbers refer to the chain shown, from its start.

In the case of `CC(=O)c1c(O)cc(O)c(C(C)=O)c1O` [2,4-DAPG], the Kd on PhlH [1] was determined as 39 µM; at PhlH [2], 15.4 µM; on PhlH [3] it was 20.2 µM; on PhlH [4], 13.2 µM; on PhlH [5] it was 10.9 µM; on PhlH [6] it was 24.3 µM.

B1: F1 (phlG operator / upstream region) (dsDNA)
DNA 1: TAGTTCTAATTCAAATTTGACTTTTTATTT
DNA 2: AAATAAAAAGTCAAATTTGAATTAGAACTA
Turning to B1, the binding result with PhlH R124A is on record as “no binding”.
